ChEMBL document CHEMBL1122522, “Conformationally restricted retinoids” (1984)

Legend:
Cricetinae gen. sp. [1] = assay: Activity of compound the was expressed as ratio of active hamster tracheal organ cultures(TOC) to the total cultures at 10e-10 M concentration; 1/6; format: functional, Cricetulus griseus, Trachea
Outline: (§1)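 Tracheal organ cultures came from vitamin A-deficient hamsters. Each culture was scored for reversal of keratinization and reported as active cultures out of total cultures at each retinoid concentration tested (10⁻⁸ to 10⁻¹² M). The protocol followed earlier published methods.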

Cricetinae gen. sp. [2] = assay: Molarity required to effect reversal of keratinization in 50% of cultures.; format: functional, Cricetulus griseus
Cricetinae gen. sp. [3] = assay: Activity of compound the was expressed as ratio of active hamster tracheal organ cultures(TOC) to the total cultures at 10e-8 M concentration; 4/7; format: functional, Cricetulus griseus, Trachea; outline: as §1
Cricetinae gen. sp. [4] = assay: Activity of compound the was expressed as ratio of active hamster tracheal organ cultures(TOC) to the total cultures at 10e-9 M concentration; 3/7; format: functional, Cricetulus griseus, Trachea; outline: as §1
[5] = molecular target: T1, Ornithine decarboxylase (Mus musculus) (UniProt P00860); assay: Inhibition of the induction of ornithine decarboxylase in mouse epidermis by the tumor promoter 12-O-tetradecanoylphorbol-13-acetate (ODC) at dose 17 nmol * p<0.01
T1 sequence (whole entry): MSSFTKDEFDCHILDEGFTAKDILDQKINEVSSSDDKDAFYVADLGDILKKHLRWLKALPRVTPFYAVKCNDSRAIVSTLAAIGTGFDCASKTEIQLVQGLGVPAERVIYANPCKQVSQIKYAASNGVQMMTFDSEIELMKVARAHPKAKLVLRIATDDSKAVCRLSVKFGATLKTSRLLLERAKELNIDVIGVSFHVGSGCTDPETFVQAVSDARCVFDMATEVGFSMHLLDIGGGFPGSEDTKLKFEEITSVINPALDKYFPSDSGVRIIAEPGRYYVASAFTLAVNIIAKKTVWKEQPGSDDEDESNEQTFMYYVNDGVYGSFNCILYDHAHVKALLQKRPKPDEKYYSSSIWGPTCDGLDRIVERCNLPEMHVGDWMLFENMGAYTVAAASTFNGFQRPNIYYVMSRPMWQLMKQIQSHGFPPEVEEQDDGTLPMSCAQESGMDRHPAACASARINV

[6] = molecular target: T1, Ornithine decarboxylase (Mus musculus); assay: Inhibition of the induction of ornithine decarboxylase in mouse epidermis by the tumor promoter 12-O-tetradecanoylphorbol-13-acetate (ODC) at dose 1.7 nmol * Inhibition not significant
Cricetinae gen. sp. [7] = assay: Activity of compound the was expressed as ratio of active hamster tracheal organ cultures(TOC) to the total cultures at 10e-10 M concentration; 1/7; format: functional, Cricetulus griseus, Trachea; outline: as §1
Cricetinae gen. sp. [8] = assay: Activity of compound the was expressed as ratio of active hamster tracheal organ cultures(TOC) to the total cultures at 10e-9 M concentration; 2/6; format: functional, Cricetulus griseus, Trachea; outline: as §1
[9] = molecular target: T1, Ornithine decarboxylase (Mus musculus); assay: Inhibition of the induction of ornithine decarboxylase in mouse epidermis by the tumor promoter 12-O-tetradecanoylphorbol-13-acetate (ODC) at dose 1.7 nmol * p<0.001* inhibition not significant
[10] = molecular target: T1, Ornithine decarboxylase (Mus musculus); assay: Inhibition of the induction of ornithine decarboxylase in mouse epidermis by the tumor promoter 12-O-tetradecanoylphorbol-13-acetate (ODC) at dose 17 nmol * inhibition not significant
Cricetinae gen. sp. [11] = assay: Activity of compound the was expressed as ratio of active hamster tracheal organ cultures(TOC) to the total cultures at 10e-8 M concentration; format: functional, Cricetulus griseus, Trachea; outline: as §1
Cricetinae gen. sp. [12] = assay: Activity of compound the was expressed as ratio of active hamster tracheal organ cultures(TOC) to the total cultures at 10e-10 M concentration; format: functional, Cricetulus griseus, Trachea; outline: as §1
Cricetinae gen. sp. [13] = assay: Activity of compound the was expressed as ratio of active hamster tracheal organ cultures(TOC) to the total cultures at 10e-9 M concentration; format: functional, Cricetulus griseus, Trachea; outline: as §1
[14] = molecular target: T1, Ornithine decarboxylase (Mus musculus); assay: Inhibition of the induction of ornithine decarboxylase in mouse epidermis by the tumor promoter 12-O-tetradecanoylphorbol-13-acetate (ODC) at dose 1.7 nmol
[15] = molecular target: T1, Ornithine decarboxylase (Mus musculus); assay: Inhibition of the induction of ornithine decarboxylase in mouse epidermis by the tumor promoter 12-O-tetradecanoylphorbol-13-acetate (ODC) at dose 17 nmol
Cricetinae gen. sp. [16] = assay: Activity of compound the was expressed as ratio of active hamster tracheal organ cultures(TOC) to the total cultures at 10e-10 M concentration; 4/13; format: functional, Cricetulus griseus, Trachea; outline: as §1
Cricetinae gen. sp. [17] = assay: Activity of compound the was expressed as ratio of active hamster tracheal organ cultures(TOC) to the total cultures at 10e-8 M concentration; 7/7; format: functional, Cricetulus griseus, Trachea; details: at 0.01 µM
Cricetinae gen. sp. [18] = assay: Activity of compound the was expressed as ratio of active hamster tracheal organ cultures(TOC) to the total cultures at 10e-9 M concentration; 7/7; format: functional, Cricetulus griseus, Trachea; outline: as §1
Mus musculus [19] = species on record: Mus musculus; assay: Tested for relative activity in a 20-week anti-papilloma experiment in female CD-1 mice at dose 170 nmol; format: functional
Outline: (§2)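 Female Charles River CD-1 mice, 8 weeks old, in random groups of 25–30, were shaved 2 days before initiation with 200 nmol DMBA in acetone on the back. From 2 weeks on, 8.5 nmol TPA was applied twice weekly for 20 weeks. Retinoid in 0.2 mL acetone, or acetone alone for controls, was given 1 h before each TPA dose. Papillomas were counted weekly, and mean papillomas per mouse were compared with controls at 20 weeks.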

Mus musculus [20] = species on record: Mus musculus; assay: Tested for relative activity in a 20-week anti-papilloma experiment in female CD-1 mice at dose 17 nmol; format: functional; outline: as §2
Mus musculus [21] = species on record: Mus musculus; assay: Percent decrease in average number of papillomas at dose 170 nmol; format: functional; outline: as §2
Mus musculus [22] = species on record: Mus musculus; assay: Percent decrease in average number of papillomas at dose 17 nmol; format: functional; outline: as §2
[23] = Mortality range in days at dose 200 umol/kg day; format: functional, Mus musculus
Outline: (§3)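 Adult female Swiss mice (20–25 g) had chow and water ad libitum. The retinoid was homogenized as a suspension in aqueous 8% Cremophor EL plus 10% propylene glycol. It was given ip as 10 weekday injections over 14 days. Controls received vehicle alone. Survivors were weighed on days 1, 5, 10 and 15, and dates of death were recorded. Survival was scored at days 8 and 15.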

[24] = Mortality range in days at dose 300 umol/kg day; 12-15; format: functional, Mus musculus; outline: as §3
[25] = Mortality range in days at dose 600 umol/kg day; 7-10; format: functional, Mus musculus; outline: as §3
[26] = Percent survivors at dose 100 umol/kg day; format: functional, Mus musculus; outline: as §3
[27] = Percent survivors at dose 200 umol/kg day; format: functional, Mus musculus; outline: as §3
[28] = Percent survivors at dose 300 umol/kg day; format: functional, Mus musculus; outline: as §3
[29] = Percent survivors at dose 30 umol/kg day; format: functional, Mus musculus; outline: as §3
[30] = Percent survivors at dose 600 umol/kg day; format: functional, Mus musculus; outline: as §3
Cricetinae gen. sp. [31] = assay: Activity of compound the was expressed as ratio of active hamster tracheal organ cultures(TOC) to the total cultures at 10e-12 M concentration; 4/15; format: functional, Cricetulus griseus, Trachea
Cricetinae gen. sp. [32] = assay: Activity of compound the was expressed as ratio of active hamster tracheal organ cultures(TOC) to the total cultures at 10e-10 M concentration; 21/22; format: functional, Cricetulus griseus, Trachea
Cricetinae gen. sp. [33] = assay: Activity of compound the was expressed as ratio of active hamster tracheal organ cultures(TOC) to the total cultures at 10e-11 M concentration; 17/22; format: functional, Cricetulus griseus, Trachea
Cricetinae gen. sp. [34] = assay: Activity of compound the was expressed as ratio of active hamster tracheal organ cultures(TOC) to the total cultures at 10e-8 M concentration; 1/5; format: functional, Cricetulus griseus, Trachea; outline: as §1
Cricetinae gen. sp. [35] = assay: Activity of compound the was expressed as ratio of active hamster tracheal organ cultures(TOC) to the total cultures at 10e-9 M concentration; 1/5; format: functional, Cricetulus griseus, Trachea; outline: as §1

With CCOC(=O)c1ccc(/C=C/c2ccc3c(c2)C2CCC3C2)cc1 (configuration not stated) as the compound, how does the Activity (Cricetinae gen. sp. [1]) read?
Its Activity is 1%.

And the ED50 (Cricetinae gen. sp. [2])?
The ED50 was 3e-09.

What about the Activity (Cricetinae gen. sp. [3]) of the same compound?
The Activity was 4%.

And the Activity (Cricetinae gen. sp. [4])?
Its Activity is 43%.

And the inhibition [5]?
The inhibition was 39%.

What about the inhibition [6] of the same compound?
Its inhibition is 15%.

What does the source list for CCOC(=O)c1ccc(C2CC2c2ccc3c(c2)C2CCC3C2)cc1 (configuration not stated)?
Activity (Cricetinae gen. sp. [7]): 1%; ED50 (Cricetinae gen. sp. [2]): 5e-09; Activity (Cricetinae gen. sp. [3]): 4%; Activity (Cricetinae gen. sp. [8]): 33%; inhibition [9]: 12%; inhibition [10]: 0%

What does the source list for CC1=C(c2ccc(-c3ccc(C(=O)O)cc3)cc2)C(C)(C)CCC1?
Activity (Cricetinae gen. sp. [11]): 7%; Activity (Cricetinae gen. sp. [12]): 2%; ED50 (Cricetinae gen. sp. [2]): 3e-09; Activity (Cricetinae gen. sp. [13]): 2%; inhibition [14]: 34%; inhibition [15]: 55%

With C/C(=C\c1ccc(C(=O)O)cc1)c1ccc2c(c1)C(C)(C)CCO2 as the compound, how does the Activity (Cricetinae gen. sp. [16]) read?
Its Activity is 4%.

And the ED50 (Cricetinae gen. sp. [2])?
The ED50 was 2e-10.

And the Activity (Cricetinae gen. sp. [17])?
Its Activity is 7%.

And the Activity (Cricetinae gen. sp. [18])?
Its Activity is 100%.

And the Activity (Mus musculus [19])?
The Activity was 38%.

What about the Activity (Mus musculus [20]) of the same compound?
Its Activity is 53%.

And the Decrease (Mus musculus [21])?
Its Decrease is 94%.

And the Decrease (Mus musculus [22])?
Its Decrease is 75%.

What about the inhibition [14] of the same compound?
Its inhibition is 42%.

What about the inhibition [15] of the same compound?
The inhibition was 81%.

And the Mortality range [23]?
Its Mortality range is 14 days.

And the Mortality range [24]?
The Mortality range was 15 days.

What about the Mortality range [25] of the same compound?
Its Mortality range is 10 days.

What about the “Survivors at day 8” value [26] of the same compound?
The value was 100%.

And the “Survivors at day 15” value [26]?
Its value is 100%.

And the “Survivors at day 8” value [27]?
Its value is 100%.

What about the “Survivors at day 15” value [27] of the same compound?
Its value is 90%.

What about the “Survivors at day 8” value [28] of the same compound?
Its value is 100%.

And the “Survivors at day 15” value [28]?
Its value is 50%.

What about the “Survivors at day 8” value [29] of the same compound?
The value was 100%.

What about the “Survivors at day 8” value [30] of the same compound?
The value was 70%.

And the “Survivors at day 15” value [30]?
The value was 0%.

Which Activity (Cricetinae gen. sp. [31]) does the source give for CC1(C)CCC(C)(C)c2cc(-c3ccc4cc(C(=O)O)ccc4c3)ccc21 here?
The Activity was 4%.

And the Activity (Cricetinae gen. sp. [32])?
Its Activity is 21%.

What about the ED50 (Cricetinae gen. sp. [2]) of the same compound?
The ED50 was 3e-12.

What about the Activity (Cricetinae gen. sp. [33]) of the same compound?
The Activity was 17%.

With CC1=C(/C=C/c2ccc(/C(C)=C/C(=O)O)cc2)C(C)(C)CCC1 as the compound, how does the Activity (Cricetinae gen. sp. [34]) read?
Its Activity is 1%.

And the ED50 (Cricetinae gen. sp. [2])?
The ED50 was greater than 1e-08.

And the Activity (Cricetinae gen. sp. [35])?
The Activity was 1%.
